{"source": "ChEMBL document CHEMBL3627626", "about": "“6-Substituted Pyrrolo[2,3-d]pyrimidine Thienoyl Regioisomers as Targeted Antifolates for Folate Receptor α and the Proton-Coupled Folate Transporter in Human Tumors” (J Med Chem, 2015)", "key": {"[1]": {"biological_target": "Folate receptor beta (Homo sapiens) (UniProt P14207)", "sequence (P14207 17-230 limits assumed)": "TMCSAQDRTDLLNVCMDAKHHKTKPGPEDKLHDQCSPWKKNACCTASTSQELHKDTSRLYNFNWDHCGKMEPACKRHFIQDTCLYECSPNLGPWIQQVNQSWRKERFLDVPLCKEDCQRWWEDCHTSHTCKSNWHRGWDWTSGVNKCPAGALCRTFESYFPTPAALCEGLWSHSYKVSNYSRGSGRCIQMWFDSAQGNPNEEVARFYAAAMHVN", "experiment": "Displacement of [3H]-folic acid from human FRbeta expressed in Chinese hamster D4 cells after 15 mins relative to folic acid", "assay_type": "cell-based", "in_short": "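Competitive binding to surface folate receptor on RT16 (FRα) or D4 (FRβ) CHO cells. Cells were acid-washed (pH 3.5) to strip bound folate, then incubated in HEPES-buffered saline pH 7.4 with 50 nM [3H]folic acid plus unlabeled ligand (0–1000 nM) for 15 min at 0 °C. Bound label was normalised to protein. Affinity is the inverse molar ratio for 50% displacement, with folic acid set to 1. Mean of 4–10 experiments ±SE.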"}, "D4": {"test_system": "D4", "experiment": "Selectivity ratio of IC50 for human RFC expressed in Chinese hamster PC43-10 cells assessed as cell growth inhibition to IC50 for human FRbeta expressed in Chinese hamster D4 cells assessed as cell growth inhibition", "assay_type": "cell-based"}, "[2]": {"biological_target": "T1, Trifunctional purine biosynthetic protein adenosine-3 (Homo sapiens) (UniProt P22102)", "T1 sequence (whole entry)": "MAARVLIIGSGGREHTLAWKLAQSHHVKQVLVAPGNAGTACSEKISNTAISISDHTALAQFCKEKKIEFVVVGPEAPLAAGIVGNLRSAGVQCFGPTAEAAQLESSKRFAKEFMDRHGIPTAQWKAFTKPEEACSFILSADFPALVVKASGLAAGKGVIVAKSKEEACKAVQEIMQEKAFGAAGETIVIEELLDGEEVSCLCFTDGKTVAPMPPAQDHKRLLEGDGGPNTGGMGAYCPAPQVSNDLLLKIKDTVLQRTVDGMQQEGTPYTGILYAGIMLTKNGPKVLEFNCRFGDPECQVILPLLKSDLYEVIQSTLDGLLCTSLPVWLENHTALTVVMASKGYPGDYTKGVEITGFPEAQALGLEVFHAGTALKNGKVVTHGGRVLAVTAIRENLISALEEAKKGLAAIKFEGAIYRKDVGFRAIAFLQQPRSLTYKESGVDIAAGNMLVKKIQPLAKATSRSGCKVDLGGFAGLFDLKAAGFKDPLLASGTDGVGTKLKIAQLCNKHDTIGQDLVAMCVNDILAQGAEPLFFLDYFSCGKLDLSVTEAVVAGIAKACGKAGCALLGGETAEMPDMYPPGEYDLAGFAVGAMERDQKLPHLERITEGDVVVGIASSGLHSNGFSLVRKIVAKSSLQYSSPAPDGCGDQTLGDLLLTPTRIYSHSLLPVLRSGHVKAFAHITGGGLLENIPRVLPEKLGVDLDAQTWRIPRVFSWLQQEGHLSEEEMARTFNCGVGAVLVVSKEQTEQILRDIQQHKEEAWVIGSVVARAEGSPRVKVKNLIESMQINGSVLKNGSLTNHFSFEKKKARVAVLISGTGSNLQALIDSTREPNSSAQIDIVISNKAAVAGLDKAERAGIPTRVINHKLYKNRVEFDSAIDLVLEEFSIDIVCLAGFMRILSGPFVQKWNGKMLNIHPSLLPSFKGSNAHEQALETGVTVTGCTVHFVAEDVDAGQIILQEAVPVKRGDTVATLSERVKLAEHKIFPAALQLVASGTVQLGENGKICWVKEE", "experiment": "Inhibition of GARFTase in human KB cells expressing FRalpha/PCFT/RFC assessed as cell growth inhibition after 96 hrs by CellTiter-Blue assay in presence of adenosine", "assay_type": "cell-based"}, "[3]": {"biological_target": "T2, Proton-coupled folate transporter (Homo sapiens) (UniProt Q96NT5)", "T2 sequence (whole entry)": "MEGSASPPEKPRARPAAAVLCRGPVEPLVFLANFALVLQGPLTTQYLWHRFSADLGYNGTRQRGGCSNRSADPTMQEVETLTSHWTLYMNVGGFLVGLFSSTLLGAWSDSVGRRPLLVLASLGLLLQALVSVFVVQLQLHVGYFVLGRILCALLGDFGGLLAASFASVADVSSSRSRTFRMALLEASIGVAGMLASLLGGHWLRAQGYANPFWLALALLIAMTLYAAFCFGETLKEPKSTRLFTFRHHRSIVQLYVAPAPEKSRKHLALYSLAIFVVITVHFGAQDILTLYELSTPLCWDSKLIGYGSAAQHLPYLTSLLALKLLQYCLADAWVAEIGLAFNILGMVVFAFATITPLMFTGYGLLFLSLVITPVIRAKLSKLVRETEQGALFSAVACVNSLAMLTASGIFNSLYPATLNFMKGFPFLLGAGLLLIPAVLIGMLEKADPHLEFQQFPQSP", "experiment": "Binding affinity to human PCFT expressed in Chinese hamster R2/PCFT4 cells assessed as intracellular drug transport rate at 37 degC at pH 6.8 measured over 2 mins by Lineweaver-Burk plot analysis", "assay_type": "cell-based", "in_short": "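R2/PCFT4 CHO cells were grown as monolayers, transferred to spinner flasks, and used as suspensions (5–10 × 10⁷ cells). Uptake was quenched with ice-cold DPBS and cells were NaOH-solubilized. Results are pmol/mg protein; Kt and Vmax come from Lineweaver–Burke plots.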"}, "[4]": {"biological_target": "T2, Proton-coupled folate transporter (Homo sapiens)", "experiment": "Binding affinity to human PCFT expressed in Chinese hamster R2/PCFT4 cells assessed as cell growth inhibition after 96 hrs by CellTiter-Blue assay in presence of 200 nM folic acid", "assay_type": "cell-based", "in_short": "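Human-PCFT-transfected R2 CHO cells, precultured with G418, were plated at ~2500–5000 cells/well across a range of drug concentrations. Medium was folate-free RPMI 1640 (pH 7.2) with 25 nM LCV and 10% dialyzed FBS. Parallel wells received 200 nM folic acid. Incubated up to 96 h, then read with CellTiter Blue fluorescence (ex 560/em 590 nm).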"}, "Mus musculus": {"test_system": "Mus musculus", "experiment": "Toxicity in folate-replete diet fed NCR SCID mouse xenografted with human SKOV3 cells expressing RFC/PCFT/FRalpha assessed as body weight loss at 16 mg/kg, iv administered every 4 days on day 3, 7, 11", "assay_type": "organism-based, SK-OV-3", "settings": "in vivo, 96 h"}, "[5]": {"biological_target": "T3, Trifunctional purine biosynthetic protein adenosine-3 (Homo sapiens, UniProt P22102)", "T3 sequence (P22102 whole entry)": "T1 sequence (whole entry)", "experiment": "Inhibition of human recombinant His-tagged GARFTase assessed as formation of 5,8-dideazafolate from 10-formyl-5,80-dideazafolic acid measured every 15 secs over 20 mins by spectrophotometric analysis"}, "[6]": {"biological_target": "T1, Trifunctional purine biosynthetic protein adenosine-3 (Homo sapiens)", "experiment": "Inhibition of GARFTase in human KB cells expressing FRalpha/PCFT/RFC assessed as cell growth inhibition after 96 hrs by CellTiter-Blue assay in presence of thymidine", "assay_type": "cell-based"}, "RT16": {"test_system": "RT16", "experiment": "Selectivity ratio of IC50 for human RFC expressed in Chinese hamster PC43-10 cells assessed as cell growth inhibition to IC50 for human FRalpha expressed in Chinese hamster RT16 cells assessed as cell growth inhibition", "assay_type": "cell-based"}, "IGROV-1": {"test_system": "IGROV-1", "experiment": "Antiproliferative activity against human IGROV1 cells after 96 hrs by CellTiter-Blue assay in presence of 200 nM folic acid", "assay_type": "functional, cell-based", "settings": "IGROV-1, 96 h"}, "[7]": {"biological_target": "T2, Proton-coupled folate transporter (Homo sapiens)", "experiment": "Binding affinity to human PCFT expressed in Chinese hamster R2/PCFT4 cells assessed as increase in intracellular drug transport at 0.5 uM at 37 degC at pH 5.5 measured over 5 mins in presence of AGF94", "assay_type": "cell-based"}, "R2": {"test_system": "R2", "experiment": "Cytotoxicity against Chinese hamster R2 cells transfected with empty PCDNA3 assessed as cell growth inhibition after 96 hrs by CellTiter-Blue assay", "assay_type": "cell-based, Cricetulus griseus"}}, "note": "The source made the active and inactive calls. No cut-off for these calls is given here."}
{"smiles": "Nc1nc2[nH]c(CCCc3cc(C(=O)N[C@@H](CCC(=O)O)C(=O)O)cs3)cc2c(=O)[nH]1", "values": [{"measurement": "Activity", "setting": "[1]", "value": 35, "unit": "%"}, {"measurement": "Ratio IC50", "setting": "D4", "value": 1890}, {"measurement": "inhibition", "setting": "[2]", "value": "inactive"}, {"measurement": "K", "setting": "[3]", "value": 0.17, "unit": "µM"}, {"measurement": "Activity", "setting": "[4]", "value": "Active"}, {"measurement": "Activity", "setting": "Mus musculus", "value": "Non-toxic"}, {"measurement": "Ki", "setting": "[5]", "value": 9.1, "unit": "nM"}, {"measurement": "inhibition", "setting": "[6]", "value": "Active"}, {"measurement": "Ratio IC50", "setting": "RT16", "value": 610}, {"measurement": "IC50", "setting": "IGROV-1", "value": 276, "unit": "nM"}, {"measurement": "Activity", "setting": "[7]", "value": "inactive"}, {"measurement": "IC50", "setting": "R2", "value": "> 1000", "unit": "nM"}]}
